Data from ChEMBL document CHEMBL3227986, “Design of species- or isozyme-specific enzyme inhibitors. 1. Effect of thymidine substituents on affinity for the thymidine site of hamster cytoplasmic thymidine kinase” (J Med Chem, 1979).
Calls of active or inactive are those of the source. No cut-off for these calls is given here.

Experiments:
[1] = target: T1, Thymidine kinase, cytosolic (Cricetulus griseus) (UniProt P09768); test: Inhibition of thymidine kinase in BHK21 (C13) cells using [14C]thymidine at 50 uM after 10 mins by liquid scintillation spectrometer analysis relative to control in presence of Mg2+; format: cell-based; details: Mesocricetus auratus
T1 sequence (whole entry): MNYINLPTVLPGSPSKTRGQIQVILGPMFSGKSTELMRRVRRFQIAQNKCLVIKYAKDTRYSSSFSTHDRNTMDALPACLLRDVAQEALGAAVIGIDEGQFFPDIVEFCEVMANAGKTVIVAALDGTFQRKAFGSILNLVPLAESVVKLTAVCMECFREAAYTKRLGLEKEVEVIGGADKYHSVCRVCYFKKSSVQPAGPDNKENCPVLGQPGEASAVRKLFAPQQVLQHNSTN

[2] = target: T1, Thymidine kinase, cytosolic (Cricetulus griseus); test: Inhibition of thymidine kinase in BHK21 (C13) cells using thymidine as substrate assessed as formation of TMP at 2 mM; format: cell-based; details: Mesocricetus auratus
Outline: (§1)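 BHK21(C13) 100000g supernatant in Tris-HCl 0.05 M pH 8.0, ATP 5 mM, MgCl2 2.5 mM, [14C]thymidine 3.6 μM, 10 min at 37 °C. Reaction stopped by boiling; [14C]TMP bound to DEAE-cellulose disks and counted by liquid scintillation, corrected for unincubated blanks.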

[3] = target: T1, Thymidine kinase, cytosolic (Cricetulus griseus); test: Activity at thymidine kinase in BHK21 (C13) cells at 350 uM after 30 mins relative to thymidine; format: cell-based; details: Mesocricetus auratus
Outline: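 Radiolabeled thymidine or 2'-deoxyuridine derivatives tested as substrates: 40 μL BHK21(C13) 100000g supernatant, Tris-HCl 0.05 M pH 8.0, ATP 5 mM, MgCl2 2.5 mM, no thymidine, 30 min at 37 °C. Products separated by paper electrophoresis in 0.05 M triethylammonium bicarbonate pH 7.6; radioactivity counted in the TMP region.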

[4] = target: T1, Thymidine kinase, cytosolic (Cricetulus griseus); test: Inhibition of thymidine kinase in BHK21 (C13) cells using thymidine as substrate assessed as formation of TMP at 4 mM; format: cell-based; details: Mesocricetus auratus; outline: as §1
[5] = target: T2, Thymidine kinase 2, mitochondrial (Homo sapiens, UniProt O00142); test: Inhibition of human mitochondrial thymidine kinase
T2 sequence (O00142 whole entry): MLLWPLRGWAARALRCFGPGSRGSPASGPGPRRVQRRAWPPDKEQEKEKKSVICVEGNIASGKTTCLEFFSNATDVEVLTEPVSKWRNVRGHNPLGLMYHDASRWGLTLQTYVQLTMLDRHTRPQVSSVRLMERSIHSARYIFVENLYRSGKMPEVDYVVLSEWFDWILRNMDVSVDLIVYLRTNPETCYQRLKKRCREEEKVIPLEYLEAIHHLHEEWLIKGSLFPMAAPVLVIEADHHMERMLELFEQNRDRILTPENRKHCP

[6] = target: T3, Thymidine kinase, cytosolic (Homo sapiens, UniProt P04183); test: Inhibition of human cytoplasmic thymidine kinase
T3 sequence (P04183 whole entry): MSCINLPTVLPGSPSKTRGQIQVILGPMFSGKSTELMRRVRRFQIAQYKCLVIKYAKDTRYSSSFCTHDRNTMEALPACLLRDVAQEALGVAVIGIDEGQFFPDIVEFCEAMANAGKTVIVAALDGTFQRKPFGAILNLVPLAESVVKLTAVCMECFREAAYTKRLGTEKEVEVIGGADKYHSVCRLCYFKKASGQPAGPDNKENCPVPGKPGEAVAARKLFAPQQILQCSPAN

Question: `Cc1cn([C@H]2C[C@H](O)[C@@H](COP(=O)(O)OP(=O)(O)OP(=O)(O)O)O2)c(=O)[nH]c1=O` was tested. Which inhibition [1] did it give?
Answer: Its inhibition is “Active”.

Question: What does the source list for `CC(=O)Nc1cn([C@H]2C[C@H](O)[C@@H](CO)O2)c(=O)[nH]c1=O`?
Answer: inhibition [2]: 8%; Activity [3]: < 0.25%; inhibition [4]: 13%

Question: For `CCCc1cn([C@H]2C[C@H](O)[C@@H](CO)O2)c(=O)[nH]c1=O`, which Ki [5] is on record?
Answer: The Ki was 20 µM.

Question: What about the Ki [6] of the same compound?
Answer: Its Ki is 20 µM.
